Assay results taken from ChEMBL document CHEMBL1126159, “A novel class of enkephalinase inhibitors containing a C-terminal sulfo group” (J Med Chem, 1992).

How the values were obtained:
Neprilysin [1] = molecular target: T1, Neprilysin (Rattus norvegicus, UniProt P07861); assay: In vitro inhibitory activity against enkephalinase enzyme from rat.
T1 sequence (P07861 whole entry): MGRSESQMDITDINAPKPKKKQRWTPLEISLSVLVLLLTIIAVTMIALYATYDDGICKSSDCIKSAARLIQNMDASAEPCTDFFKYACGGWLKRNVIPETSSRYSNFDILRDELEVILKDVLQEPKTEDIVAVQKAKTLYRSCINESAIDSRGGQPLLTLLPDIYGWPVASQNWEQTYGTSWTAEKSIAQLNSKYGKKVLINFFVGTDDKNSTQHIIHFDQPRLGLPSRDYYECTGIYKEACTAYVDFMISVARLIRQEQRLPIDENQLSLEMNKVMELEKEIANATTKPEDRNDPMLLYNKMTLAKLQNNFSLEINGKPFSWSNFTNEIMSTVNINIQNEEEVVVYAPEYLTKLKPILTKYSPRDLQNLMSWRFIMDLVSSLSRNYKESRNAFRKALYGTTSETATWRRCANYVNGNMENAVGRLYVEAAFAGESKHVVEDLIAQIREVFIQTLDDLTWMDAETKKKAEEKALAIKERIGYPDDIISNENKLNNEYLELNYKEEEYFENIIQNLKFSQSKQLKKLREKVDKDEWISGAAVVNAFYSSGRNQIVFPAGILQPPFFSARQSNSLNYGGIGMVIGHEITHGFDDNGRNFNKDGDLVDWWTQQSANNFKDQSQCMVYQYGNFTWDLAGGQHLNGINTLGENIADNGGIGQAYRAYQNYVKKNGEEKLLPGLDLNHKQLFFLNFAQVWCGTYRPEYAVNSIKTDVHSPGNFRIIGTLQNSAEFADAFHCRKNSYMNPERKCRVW
Outline: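 Rat striatal membranes (male Std:Wistar) were solubilized with 1% Triton X-100 in 50 mM Tris-HCl pH 7.7 and fractionated on DEAE-cellulose; the enkephalin dipeptidylcarboxypeptidase fraction served as enzyme. […] Reaction was stopped with 0.2 N HCl, products separated on Porapak Q, and [3H]Tyr-Gly-Gly measured. IC50 by log-probit from 3–4 concentrations, run 2–3 times.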

[2] = molecular target: T2, Angiotensin-converting enzyme (Oryctolagus cuniculus, UniProt P12822); assay: In vitro inhibitory activity against angiotensin I converting enzyme (ACE) from rabbit lung
T2 sequence (P12822 whole entry): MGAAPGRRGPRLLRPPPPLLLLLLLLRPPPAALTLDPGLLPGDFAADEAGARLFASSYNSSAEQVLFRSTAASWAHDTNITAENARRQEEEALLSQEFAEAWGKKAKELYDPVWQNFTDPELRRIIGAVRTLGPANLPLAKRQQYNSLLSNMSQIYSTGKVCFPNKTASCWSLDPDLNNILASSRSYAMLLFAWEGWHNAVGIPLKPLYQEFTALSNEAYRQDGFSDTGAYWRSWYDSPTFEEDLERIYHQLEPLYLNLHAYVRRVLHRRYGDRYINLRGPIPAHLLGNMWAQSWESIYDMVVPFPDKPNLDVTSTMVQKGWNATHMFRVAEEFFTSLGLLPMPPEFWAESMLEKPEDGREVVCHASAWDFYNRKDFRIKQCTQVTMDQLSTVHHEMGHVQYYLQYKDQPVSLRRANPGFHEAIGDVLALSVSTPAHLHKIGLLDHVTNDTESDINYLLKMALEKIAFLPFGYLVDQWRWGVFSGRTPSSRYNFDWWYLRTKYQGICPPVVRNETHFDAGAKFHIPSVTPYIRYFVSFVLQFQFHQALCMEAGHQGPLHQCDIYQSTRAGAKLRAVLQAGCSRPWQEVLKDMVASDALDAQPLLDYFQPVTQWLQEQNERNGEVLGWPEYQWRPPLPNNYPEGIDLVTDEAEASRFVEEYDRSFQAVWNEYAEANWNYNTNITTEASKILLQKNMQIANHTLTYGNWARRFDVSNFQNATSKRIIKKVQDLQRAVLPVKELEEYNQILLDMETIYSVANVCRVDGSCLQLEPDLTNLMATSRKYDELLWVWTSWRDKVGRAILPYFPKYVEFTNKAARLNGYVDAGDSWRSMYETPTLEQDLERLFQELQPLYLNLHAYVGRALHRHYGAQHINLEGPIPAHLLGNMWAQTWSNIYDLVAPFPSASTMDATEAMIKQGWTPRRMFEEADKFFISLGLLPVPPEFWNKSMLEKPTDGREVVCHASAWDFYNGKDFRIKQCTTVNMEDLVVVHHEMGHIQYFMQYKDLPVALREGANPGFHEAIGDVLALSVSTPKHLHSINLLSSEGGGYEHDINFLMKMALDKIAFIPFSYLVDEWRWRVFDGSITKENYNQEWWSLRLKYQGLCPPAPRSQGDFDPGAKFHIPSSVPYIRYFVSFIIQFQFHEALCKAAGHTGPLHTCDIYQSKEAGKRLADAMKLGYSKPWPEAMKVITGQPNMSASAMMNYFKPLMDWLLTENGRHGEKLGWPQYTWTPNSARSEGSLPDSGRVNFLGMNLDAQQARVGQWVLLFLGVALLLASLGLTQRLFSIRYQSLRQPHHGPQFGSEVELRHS

Neprilysin [3] = molecular target: T1, Neprilysin; assay: The compound was tested in vitro for its inhibitory activity against Enkephalinase enzyme
Outline: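 Rat striatal membranes (male Std:Wistar) were solubilized with 1% Triton X-100 in 50 mM Tris-HCl pH 7.7 and fractionated on DEAE-cellulose; the enkephalin dipeptidylcarboxypeptidase fraction served as enzyme. IC50 by log-probit from 3–4 concentrations, run 2–3 times.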

[4] = molecular target: T2, Angiotensin-converting enzyme; assay: In vitro inhibitory activity against Angiotensin I converting enzyme from rabbit lung
Outline: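 Enzyme source was rabbit lung ACE. The inhibition procedure followed an earlier published method.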

Mus musculus [5] = assay: The compound was tested for administrating the compound intravenously; format: functional; settings: iv
Outline: (§1)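 Female ddY mice (18–22 g) were dosed iv 5 min before ip phenylbenzoquinone (0.03% in 5% aqueous EtOH, 10 mL/kg). Writhes were counted for 15 min starting 5 min after phenylbenzoquinone. More than 50% reduction versus vehicle control counted as effective; ED50 given with 95% confidence limits.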

Mus musculus [6] = assay: The compound was tested for administrating the compound intracisternally; format: functional
Outline: as §1, with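 “received 10 µL aqueous solution intracisternally 1” for “were dosed iv 5”, “phenylbenzoquinone. Mice with behavioural change after injection were excluded.” for “phenylbenzoquinone.”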

Row | Compound | IC50 (Neprilysin [1]) | other results
1 | O=C(Nc1ccc(S(=O)(=O)O)cc1)C(CS)Cc1noc2ccccc12 (stereo unspecified) | 12 nM | –
2 | O=C(Nc1ccc(S(=O)(=O)O)c2ccccc12)C(CS)Cc1ccccc1 (stereo unspecified) | – | IC50 [2]: 37000 nM; IC50 (Neprilysin [3]): 7.4 nM
3 | CC(C)CC(CS)C(=O)Nc1cccc(S(=O)(=O)O)c1 (stereo unspecified) | 2.4 nM | –
4 | CC(C)CC(CS)C(=O)Nc1ccc(S(=O)(=O)O)cc1 (stereo unspecified) | 0.9 nM | –
5 | O=C(Nc1ccc(S(=O)(=O)O)cc1)C(CS)Cc1ccc([N+](=O)[O-])cc1 (stereo unspecified) | – | IC50 (Neprilysin [3]): 14 nM
6 | O=C(Nc1ccc(S(=O)(=O)O)cc1)C(CS)Cc1cccc2ccccc12 (stereo unspecified) | 34 nM | –
7 | O=C(NCCS(=O)(=O)[O-])[C@H](CS)Cc1ccccc1.[Na+] | 4.4 nM | IC50 [4]: 740000 nM; ED50 (Mus musculus [5]): 43.3 mg/kg; ED50 (Mus musculus [6]): 17.7 µg mouse-1
8 | O=C(NCS(=O)(=O)O)C(CS)Cc1ccccc1 (stereo unspecified) | 2.2 nM | IC50 [4]: 12000 nM
9 | O=C(Nc1ccc(S(=O)(=O)O)cc1)C(CS)CCCc1ccccc1 (stereo unspecified) | 110 nM | –
10 | O=C(O)CNC(=O)C(CS)Cc1ccccc1 (stereo unspecified) [THIORPHAN] | – | ED50 (Mus musculus [5]): 72 mg/kg; ED50 (Mus musculus [6]): 17 µg mouse-1
11 | O=C(NCc1ccc(S(=O)(=O)O)cc1)C(CS)Cc1ccccc1 (stereo unspecified) | 11 nM | –
12 | CN(C)c1ccc(CC(CS)C(=O)NCCS(=O)(=O)O)cc1 (stereo unspecified) | 37 nM | –
13 | CC(C)CC(CS)C(=O)NCCS(=O)(=O)O (stereo unspecified) | – | IC50 (Neprilysin [3]): 5.2 nM
14 | O=C(NCCS(=O)(=O)O)C(CS)Cc1ccc([N+](=O)[O-])cc1 (stereo unspecified) | – | IC50 (Neprilysin [3]): 17 nM
15 | O=C(Nc1ccc(S(=O)(=O)O)cc1)C(CS)Cc1ccc(C(F)(F)F)cc1 (stereo unspecified) | 150 nM | –
16 | COc1ccc(CC(CS)C(=O)Nc2ccc(S(=O)(=O)O)cc2)cc1 (stereo unspecified) | 3.2 nM | –
17 | O=C(C(CS)Cc1ccccc1)N(CCS(=O)(=O)O)C1CC1 (stereo unspecified) | 4200 nM | –
18 | Cc1ccc(CC(CS)C(=O)Nc2cccc(S(=O)(=O)O)c2)cc1 (stereo unspecified) | 2.5 nM | –
19 | O=C(NCCS(=O)(=O)O)C(CS)Cc1cccc2ccccc12 (stereo unspecified) | 8.4 nM | –
20 | CC(NC(=O)C(CS)Cc1ccccc1)S(=O)(=O)O (stereo unspecified) | 31 nM | –
21 | O=C(Nc1ccc(S(=O)(=O)O)cc1)C(CS)Cc1ccc(-c2ccccc2)cc1 (stereo unspecified) | 52 nM | –
22 | O=C(Nc1ccc(S(=O)(=O)O)cc1)C(CS)Cc1ccccc1 (stereo unspecified) | 1.7 nM | IC50 [4]: 210000 nM
23 | CN(CCS(=O)(=O)O)C(=O)C(CS)Cc1ccccc1 (stereo unspecified) | 490 nM | –
24 | O=C(NCCS(=O)(=O)[O-])C(CS)Cc1ccccc1.[Na+] (stereo unspecified) | 1.5 nM | IC50 [4]: 720000 nM; ED50 (Mus musculus [5]): 18 mg/kg; ED50 (Mus musculus [6]): 20 µg mouse-1
25 | COc1ccc(CC(CS)C(=O)NCCS(=O)(=O)O)cc1 (stereo unspecified) | 4.4 nM | –

More lines, main results first:

Row | IC50 (Neprilysin [1]) | Compound | other results
26 | 33 nM | O=C(Nc1ccc(S(=O)(=O)O)cc1)C(CS)Cc1cccnc1 (stereo unspecified) | –
27 | 0.82 nM | O=C(NCCS(=O)(=O)[O-])[C@@H](CS)Cc1ccccc1.[Na+] | IC50 [4]: 430000 nM; ED50 (Mus musculus [5]): 8.5 mg/kg; ED50 (Mus musculus [6]): 11.8 µg mouse-1
28 | 5.4 nM | O=C(NCCCS(=O)(=O)O)C(CS)Cc1ccccc1 (stereo unspecified) | –
29 | 3.5 nM | O=C(NCCS(=O)(=O)O)C(CS)Cc1ccc(F)cc1 (stereo unspecified) | –
30 | 140 nM | O=C(Nc1ccccc1S(=O)(=O)O)C(CS)Cc1ccccc1 (stereo unspecified) | –
31 | 1.1 nM | Cc1ccc(CC(CS)C(=O)Nc2ccc(S(=O)(=O)O)cc2)cc1 (stereo unspecified) | –
32 | 250 nM | CC(C)CC(NC(=O)C(CS)Cc1ccccc1)S(=O)(=O)O (stereo unspecified) | –
33 | 11 nM | O=C(NCCS(=O)(=O)O)C(CS)CCCc1ccccc1 (stereo unspecified) | –
34 | 5 nM | O=C(Nc1ccc(S(=O)(=O)O)cc1)C(CS)Cc1ccc(F)cc1 (stereo unspecified) | –
35 | 3.1 nM | Cc1ccc(CC(CS)C(=O)NCCS(=O)(=O)O)cc1 (stereo unspecified) | –
36 | 14 nM | CN(C)c1ccc(CC(CS)C(=O)Nc2ccc(S(=O)(=O)O)cc2)cc1 (stereo unspecified) | –
37 | 0.27 nM | O=C(Nc1cccc(S(=O)(=O)O)c1)C(CS)Cc1ccccc1 (stereo unspecified) | IC50 [4]: 290000 nM
